For experiment [1], the target named is T1, Adenosine receptor A1 (Homo sapiens) (UniProt P30542).
T1 sequence (whole entry): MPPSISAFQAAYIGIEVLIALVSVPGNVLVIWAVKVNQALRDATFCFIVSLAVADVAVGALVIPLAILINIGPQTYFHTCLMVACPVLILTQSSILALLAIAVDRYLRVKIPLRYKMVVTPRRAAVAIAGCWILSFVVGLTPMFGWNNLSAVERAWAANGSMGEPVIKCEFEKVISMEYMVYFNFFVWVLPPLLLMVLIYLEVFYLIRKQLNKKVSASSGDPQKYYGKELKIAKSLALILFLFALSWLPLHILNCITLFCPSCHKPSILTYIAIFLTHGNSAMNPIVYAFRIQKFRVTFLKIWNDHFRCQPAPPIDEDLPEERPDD
The experiment is described as follows: Allosteric enhancement of human adenosine A1 receptor expressed in CHO cells assessed as inhibition of forskolin-induced cAMP production at 10 uM after 10 mins. The class given is functional, cell-based. The essentials: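 Whole hA1CHO cells (10⁶/mL) preincubated 10 min at 37 °C in phosphate buffer with adenosine deaminase (1.0 IU/mL) and Ro 20-1724 (0.5 mM). Compound alone at 10 μM for a further 10 min; forskolin 1 μM for 5 min. TCA stop, ether extraction, cAMP by [3H]-cAMP protein-binding competition assay. Expressed as pmol/10⁶ cells; mean ± SEM, three experiments.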
For orientation: Changes in cAMP serve as a functional read-out for many G protein-coupled receptors.

Experiment [2] deals with Adenosine receptor A2a (Homo sapiens) (UniProt P29274). The experiment is described as follows: Displacement of [3H]ZM 241385 from human adenosine A2A receptor expressed in CHO cells at 10 uM after 60 mins by scintillation counting. The class given is cell-based. The essentials:
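hA2ACHO membranes in 50 mM Tris HCl, 10 mM MgCl2, pH 7.4, 4 °C for 60 min. [3H]ZM 241385 given as 1 nM in methods and 2 nM in table footnote. Compound at 10 μM from 100-fold DMSO stock, 1% DMSO final. Nonspecific binding with 1 μM ZM 241385. Filtration and scintillation counting. Percent inhibition of control specific binding, ±SEM, n=3.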
A general note: Displacement assays read how much labelled ligand stays bound in the presence of the test substance.

Experiment [3] deals with T1, Adenosine receptor A1 (Homo sapiens). The experiment can be described thus: Allosteric enhancement of human adenosine A1 receptor expressed in CHO cells assessed as increase of CCPA Ki at 10 uM after 90 mins by [3H]DPCPX radioligand binding assay. The class given is cell-based. The essentials:
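hA1CHO membranes (50 mM Tris-HCl, pH 7.4, adenosine deaminase-treated). [3H]DPCPX 1 nM competed by CCPA (0.01 nM–1 μM) with or without test compound at 10 μM. Triplicate, 90 min at 25 °C. Nonspecific binding taken with 1 μM DPCPX. Filtration, then scintillation counting. Ki by Cheng–Prusoff. Shift = Ki(CCPA)/Ki(CCPA+enhancer). Mean ± SEM, n=3.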

Experiment [4] deals with T2, Adenosine receptor A3 (Homo sapiens) (UniProt P0DMS8).
T2 sequence (whole entry): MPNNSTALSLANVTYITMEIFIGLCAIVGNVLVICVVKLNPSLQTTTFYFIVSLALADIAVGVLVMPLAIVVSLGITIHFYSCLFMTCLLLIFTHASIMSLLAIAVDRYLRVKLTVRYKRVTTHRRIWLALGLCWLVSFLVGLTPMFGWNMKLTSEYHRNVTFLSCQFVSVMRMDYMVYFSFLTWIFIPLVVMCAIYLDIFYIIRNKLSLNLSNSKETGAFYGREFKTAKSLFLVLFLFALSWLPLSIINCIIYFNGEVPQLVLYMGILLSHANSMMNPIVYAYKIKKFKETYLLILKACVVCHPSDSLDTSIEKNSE
The experiment can be described thus: Displacement of [3H]MRE-3008-F20 from human adenosine A3 receptor expressed in CHO cells at 10 uM after 120 mins by scintillation counting.

In experiment [5] the target is T1, Adenosine receptor A1 (Homo sapiens). The experiment is described as follows: Allosteric enhancement of human adenosine A1 receptor expressed in CHO cells assessed as inhibition of CCPA-induced cAMP production at 100 nM after 10 mins. The class given is functional, cell-based. The essentials: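 Intact hA1CHO cells (10⁶/mL) in phosphate buffer with adenosine deaminase 1.0 IU/mL and Ro 20-1724 0.5 mM, preincubated 10 min at 37 °C. Compound 100 nM plus CCPA 1 pM added for 10 min, then forskolin 1 μM for 5 min. Stopped with cold 6% TCA, ether-extracted. cAMP measured by [3H]-cAMP competition with adrenal binding protein (4 °C, 150 min). pmol/10⁶ cells, mean ± SEM of three.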

The target is the same in experiment [6]. The experiment is described as follows: Allosteric enhancement of human adenosine A1 receptor expressed in CHO cells assessed as increase of [3H]CCPA Bmax at 10 uM after 90 mins. In kind it is cell-based. A digest of the protocol:
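Saturation of [3H]CCPA (0.05–20 nM) on hA1CHO membranes in 50 mM Tris-HCl, pH 7.4, with or without compound at final 10 μM. Triplicate, 25 °C, 90 min. Nonspecific binding defined with 1 μM R-PIA. Filter-bound radioactivity counted. KD and Bmax fitted by weighted nonlinear least squares; Bmax shift versus control. Mean ± SEM, n=3.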

Experiment [7] shares this target. The experiment is described as follows: Displacement of [3H]DPCPX from human adenosine A1 receptor expressed in CHO cells at 10 uM after 120 mins by scintillation counting.

SMILES strings stand for the structures.

Adenosine receptor A2a (Homo sapiens), sequence (P29274 whole entry): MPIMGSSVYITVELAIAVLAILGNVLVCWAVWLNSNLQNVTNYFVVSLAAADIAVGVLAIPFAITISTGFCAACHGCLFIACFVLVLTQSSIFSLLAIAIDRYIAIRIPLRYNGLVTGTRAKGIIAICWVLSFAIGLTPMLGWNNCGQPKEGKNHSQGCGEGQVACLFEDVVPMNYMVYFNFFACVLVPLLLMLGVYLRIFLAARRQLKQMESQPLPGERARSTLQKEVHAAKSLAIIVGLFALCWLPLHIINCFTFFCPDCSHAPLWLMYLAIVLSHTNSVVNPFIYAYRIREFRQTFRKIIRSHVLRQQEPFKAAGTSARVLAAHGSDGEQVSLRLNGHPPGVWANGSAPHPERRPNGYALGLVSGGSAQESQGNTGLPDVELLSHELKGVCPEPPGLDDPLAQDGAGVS

For the molecule `C=CCN(CC=C)Cc1c(Br)sc(N)c1C(=O)c1ccc(Cl)cc1`, the inhibition (commonly the share of the control response that was lost under treatment) came out at 8% in experiment [1]; 1% in experiment [2]; 8% in experiment [4]; 13% in experiment [5]; 6% in experiment [7]. The fold change (FC) in experiment [3] and in experiment [6] was 1.2 throughout.

As for `Nc1scc(CN2CCn3c(cc4ccccc43)C2)c1C(=O)c1ccc(Cl)cc1`, the inhibition in experiment [1] was found to be 66%; in experiment [2], 0%; in experiment [4], 3%; in experiment [5] it was 62%; in experiment [7], 3%. In addition, the fold change (FC) in experiment [3] worked out at 6.6; in experiment [6], 7.5.

For `Nc1scc(CN2CCC3(CC2)Oc2ccccc2O3)c1C(=O)c1ccc(Cl)cc1`, the inhibition in experiment [1] stood at 45%; in experiment [2], 1%; in experiment [4] it was 5%; in experiment [5] it was 43%; in experiment [7], 1%. Further, the fold change (FC) in experiment [3] was determined as 4.7; in experiment [6], 5.1.

Take `CN(C)Cc1c(-c2ccccc2)sc(N)c1C(=O)c1ccc(Cl)cc1`: the inhibition in experiment [1] was found to be 6%; in experiment [2], 1%; in experiment [4], 2%; in experiment [5], 10%; in experiment [7], 1%. Moreover, the fold change (FC) in experiment [3] was determined as 1; in experiment [6], 1.1.

Take `Nc1scc(COc2ccc(F)cc2)c1C(=O)c1ccc(Cl)cc1`: the inhibition in experiment [1] came out at 10%; in experiment [2], 1%; in experiment [4], 8%; in experiment [5], 15%; in experiment [7], 1%. The fold change (FC) in experiment [3] and in experiment [6] was 1.2 in each case.

For `Cc1ccc(OCc2csc(N)c2C(=O)c2ccc(Cl)cc2)cc1`, the inhibition in experiment [1] was found to be 11%; in experiment [2] it was 1%; in experiment [4] it was 11%; in experiment [5], 16%; in experiment [7] it was 5%. Further, the fold change (FC) in experiment [3] came out at 1.4; in experiment [6], 1.3.

Values taken from ChEMBL document CHEMBL2417436, “Synthesis and biological effects of novel 2-amino-3-(4-chlorobenzoyl)-4-substituted thiophenes as allosteric enhancers of the A1 adenosine receptor” (Eur J Med Chem, 2013).
